Data: ChEMBL document CHEMBL1155568, “Biological characterization of fusapyrone and deoxyfusapyrone, two bioactive secondary metabolites of Fusarium semitectum” (J Nat Prod, 2000)
Active and inactive are the calls of the source. The calls are words filed in the database; no cut-off is given here.

Columns and labels:
Saccharomyces cerevisiae = assay: Antifungal activity against Saccharomyces cerevisiae ITEM 1633 at 15 ug/disk by paper disk method; format: functional; conditions: read-out: IZ
Procedure, shortened: (§1)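 Agar overlay disk diffusion on plant-derived filamentous fungi and yeasts: 0.7% water-agar seeded with 10^4 conidia/mL or a yeast cell suspension, poured over PDA. 6-mm cellulose disks were loaded from methanolic solutions and air-dried, with nystatin as comparator. Plates ran 24-72 h at 25 °C; inhibition halo was measured over three disks. Agar beneath disks was subcultured on PDA to separate fungicidal from fungistatic, scored in four classes; run twice, averaged.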

Cryptococcus neoformans [1] = assay: Antifungal activity against Cryptococcus neoformans 13 after 72 hrs by broth micromethod assay; format: functional
Procedure, shortened: (§2)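 Broth microdilution in YNB with 0.5% glucose, phosphate buffer pH 7, using ten 2-fold dilutions (50-0.097 µg/mL). Inoculum from 24-48 h Sabouraud agar cultures, final 5 × 10^2 cells for C. albicans and C. kefyr, 5 × 10^3 cells/conidia for C. glabrata, Cryptococcus neoformans and Aspergillus. Incubated at 35 °C up to 72 h, read every 24 h. MIC is the complete absence of growth versus medium controls.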

Wickerhamomyces anomalus = assay: Antifungal activity against Pichia anomala ITEM 1661 at 15 ug/disk by paper disk method; format: functional; conditions: Hansenula anomala; read-out: IZ; procedure, shortened: as §1
Candida albicans [2] = assay: Antifungal activity against Candida albicans 2 after 24 hrs by broth micromethod assay; format: functional; procedure, shortened: as §2
Fusarium incarnatum = assay: Antifungal activity against Fusarium semitectum ITEM 393 at 15 ug/disk by paper disk method; format: functional; conditions: read-out: IZ
Procedure, shortened: (§3)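 Agar diffusion: a 0.7% water-agar overlay carrying 10^4 conidia/mL (or yeast cells) is poured on PDA. 6-mm cellulose disks loaded with methanolic compound at 5 or 15 µg/disk are air-dried and applied, with nystatin as comparator. Plates incubated 24-72 h at 25 °C; inhibition halo diameter read from three disks. Agar under each disk is subcultured on PDA to score fungicidal/fungistatic effect. Experiment run twice and averaged.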

Alternaria citri = assay: Antifungal activity against Alternaria citri ITEM 466 at 15 ug/disk by paper disk method; format: functional; conditions: read-out: IZ
Procedure, shortened: (§4)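 Agar overlay diffusion: 0.7% water-agar with 10^4 conidia/mL of test fungus poured over PDA; 6-mm cellulose disks impregnated with methanolic compound solution, air-dried. Incubated 25 °C for 24-72 h by fungus; growth-inhibition halo diameter from three replicate disks. Agar under disks then subcultured on PDA to score fungicidal/fungistatic classes. Repeated twice, averaged.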

Aspergillus flavus [3] = assay: Antifungal activity against Aspergillus flavus 3 after 24 hrs by broth micromethod assay; format: functional; procedure, shortened: as §2
Solanum lycopersicum [4] = assay: Phytotoxicity against tomato assessed as seedling germination; format: organism-based; conditions: in vivo
Procedure, shortened: (§5)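 Tomato seeds were surface-sterilized in 4% NaClO for 10 min and pregerminated 3 days in the dark. They were then placed 10 per dish on filter paper wetted with 2 mL of compound in 1% MeOH (10^-4 or 10^-5 M) and held 4 days at 25 °C under a 12-h photoperiod. Shoot and rootlet lengths were measured against control; done in triplicate, repeated once.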

Cladosporium cucumerinum = assay: Antifungal activity against Cladosporium cucumerinum ITEM 2095 at 15 ug/disk by paper disk method; format: functional; conditions: read-out: IZ; procedure, shortened: as §3
Aspergillus niger [5] = assay: Antifungal activity against Aspergillus niger 2 after 72 hrs by broth micromethod assay; format: functional; procedure, shortened: as §2
Cryptococcus neoformans [6] = assay: Antifungal activity against Cryptococcus neoformans 14 after 48 hrs by broth micromethod assay; format: functional; procedure, shortened: as §2
Rhodotorula mucilaginosa = assay: Antifungal activity against Rhodotorula pilimanae at 15 ug/disk by […]; format: functional; conditions: read-out: IZ
Cicer arietinum [7] = assay: Phytotoxicity in chickpea leaf assessed as necrosis in the leaf at 10^-3 M by leaf puncture assay; format: organism-based; conditions: in vivo, 1000 µM
Procedure, shortened: (§6)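 Tomato and chickpea leaves were punctured and treated with toxin dissolved in MeOH and diluted with water (final 4% MeOH), tested from 10^-2 to 10^-7 M. Chlorosis and necrosis were recorded visually as spot symptoms.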

Kluyveromyces marxianus = assay: Antifungal activity against Candida kefyr Y0601 after 24 hrs by broth micromethod assay; format: functional; procedure, shortened: as §2
Candida albicans [8] = assay: Antifungal activity against Candida albicans Y01009 after 24 hrs by broth micromethod assay; format: functional; procedure, shortened: as §2
Fusarium subglutinans = assay: Antifungal activity against Fusarium subglutinans at 15 ug/disk by paper disk method; format: functional; procedure, shortened: as §3
[9] = test system: Penicillium brevicompactum; assay: Antifungal activity against Penicillium brevicompactum ITEM 449 at 15 ug/disk by paper disk method; format: functional; conditions: read-out: IZ; procedure, shortened: as §1
Aspergillus parasiticus = assay: Antifungal activity against Aspergillus parasiticus ITEM 11 at 15 ug/disk by paper disk method; format: functional; conditions: read-out: IZ; procedure, shortened: as §3
Candida albicans [10] = assay: Antifungal activity against Candida albicans at 50 ug/disk by paper disk method; format: functional, organism-based
Fusarium oxysporum = assay: Antifungal activity against Fusarium oxysporum ITEM 1462 at 15 ug/disk by paper disk method; format: functional; conditions: read-out: IZ; procedure, shortened: as §3
Aspergillus flavus [11] = assay: Antifungal activity against Aspergillus flavus 3 after 48 hrs by broth micromethod assay; format: functional; procedure, shortened: as §2
Solanum lycopersicum [12] = assay: Stimulation of root elongation in tomato at 10^-5 M; format: functional, organism-based; procedure, shortened: as §5
Pichia kluyveri = assay: Antifungal activity against Pichia kluyveri ITEM 1649 at 15 ug/disk by paper disk method; format: functional; procedure, shortened: as §1
Nakaseomyces glabratus = assay: Antifungal activity against Candida glabrata 12 after 24 hrs by broth micromethod assay; format: functional; procedure, shortened: as §2
Cryptococcus neoformans [13] = assay: Antifungal activity against Cryptococcus neoformans 14 after 24 hrs by broth micromethod assay; format: functional; procedure, shortened: as §2
Plenodomus tracheiphilus = assay: Antifungal activity against Phoma tracheiphilla ITEM 1605 at 15 ug/disk by paper disk method; format: functional; conditions: read-out: IZ; procedure, shortened: as §1
Alternaria alternata [14] = assay: Antifungal activity against Alternaria alternata ITEM 511 at 15 ug/disk by paper disk method; format: functional; conditions: read-out: IZ; procedure, shortened: as §3
Aspergillus fumigatus [15] = assay: Antifungal activity against Aspergillus fumigatus 1 after 24 hrs by broth micromethod assay; format: functional; procedure, shortened: as §2
Priestia megaterium = assay: Antimicrobial activity against Bacillus megaterium at 30 ug/disk by agar diffusion method; format: functional, organism-based
Solanum lycopersicum [16] = assay: Stimulation of root elongation in tomato at 10^-4 M; format: functional, organism-based; procedure, shortened: as §5
Candida albicans [17] = assay: Antifungal activity against Candida albicans 1 after 24 hrs by broth micromethod assay; format: functional; procedure, shortened: as §2
Cicer arietinum [18] = assay: Phytotoxicity in chickpea leaf assessed as chlorosis in the leaf at 10^-3 M by leaf puncture assay; format: organism-based; conditions: in vivo, 1000 µM; procedure, shortened: as §6
Aspergillus flavus [19] = assay: Antifungal activity against Aspergillus flavus 3 after 72 hrs by broth micromethod assay; format: functional; procedure, shortened: as §2
Alternaria alternata [20] = assay: Antifungal activity against Alternaria alternata ITEM 468 at 15 ug/disk by paper disk method; format: functional; conditions: read-out: IZ; procedure, shortened: as §3
[21] = test system: Colletotrichum gloeosporioides; assay: Antifungal activity against Colletotrichum gloeosporioides ITEM 1729 at 15 ug/disk by paper disk method; format: functional; conditions: read-out: IZ; procedure, shortened: as §3
Cryptococcus neoformans [22] = assay: Antifungal activity against Cryptococcus neoformans 13 after 48 hrs by broth micromethod assay; format: functional; procedure, shortened: as §2
Aspergillus niger [23] = assay: Antifungal activity against Aspergillus niger 2 after 24 hrs by broth micromethod assay; format: functional; procedure, shortened: as §2
Aspergillus flavus [24] = assay: Antifungal activity against Aspergillus flavus ITEM 9 at 15 ug/disk by paper disk method; format: functional; conditions: read-out: IZ; procedure, shortened: as §3
Aspergillus fumigatus [25] = assay: Antifungal activity against Aspergillus fumigatus 1 after 72 hrs by broth micromethod assay; format: functional; procedure, shortened: as §2
Fusarium graminearum = assay: Antifungal activity against Fusarium graminearum ITEM 2 at 15 ug/disk by paper disk method; format: functional; conditions: read-out: IZ; procedure, shortened: as §4
Botrytis cinerea = assay: Antifungal activity against Botrytis cinerea at 15 ug/disk by paper disk method; format: functional; conditions: read-out: IZ; procedure, shortened: as §3
Ascochyta rabiei = assay: Antifungal activity against Ascochyta rabiei ITEM 466 at 5 ug/disk by paper disk method; format: functional, organism-based; procedure, shortened: as §3

With `CCCCCCC(C)C/C(C)=C\C(C)/C=C(C)/C=C/C(O)C(C)(C)c1cc(O)c([C@@H]2O[C@@H](CO)C[C@@H](O)[C@@H]2O)c(=O)o1` (some centres undefined) [DEXOYFUSAPYRONE] the zone of inhibition at 15 µg/disc (Saccharomyces cerevisiae) was 0 mm, the Activity (Cryptococcus neoformans [1]) was 6.25 µg/mL and the zone of inhibition at 15 µg/disc (Wickerhamomyces anomalus) was 0 mm. For the same molecule, the Activity (Candida albicans [2]) was over 50 µg/mL, the zone of inhibition at 15 µg/disc (Fusarium incarnatum) was 8 mm and the zone of inhibition at 15 µg/disc (Alternaria citri) was 9.2 mm. For the same molecule, the Activity (Aspergillus flavus [3]) was 1.56 µg/mL, the Activity (Solanum lycopersicum [4]) was “Not Active” and the zone of inhibition at 15 µg/disc (Cladosporium cucumerinum) was 13.5 mm. For the same molecule, the Activity (Aspergillus niger [5]) was 1.56 µg/mL, the Activity (Cryptococcus neoformans [6]) was 3.12 µg/mL and the zone of inhibition at 15 µg/disc (Rhodotorula mucilaginosa) was 0 mm. The Activity (Cicer arietinum [7]) was “Active”, the Activity (Kluyveromyces marxianus) was over 50 µg/mL and the Activity (Candida albicans [8]) was over 50 µg/mL. It also gave an Activity (Fusarium subglutinans) of 0 mm, a zone of inhibition at 15 µg/disc [9] of 10.5 mm and a zone of inhibition at 15 µg/disc (Aspergillus parasiticus) of 12.7 mm. The Activity (Candida albicans [10]) was “inactive”, the zone of inhibition at 15 µg/disc (Fusarium oxysporum) was 0 mm and the Activity (Aspergillus flavus [11]) was 1.56 µg/mL. The Activity (Solanum lycopersicum [12]) was “Active”, the Activity (Pichia kluyveri) was 0 mm and the Activity (Nakaseomyces glabratus) was over 50 µg/mL. The Activity (Cryptococcus neoformans [13]) was 3.12 µg/mL, the zone of inhibition at 15 µg/disc (Plenodomus tracheiphilus) was 16.3 mm and the zone of inhibition at 15 µg/disc (Alternaria alternata [14]) was 11 mm. For the same molecule, the Activity (Aspergillus fumigatus [15]) was 3.12 µg/mL, the Activity (Priestia megaterium) was “inactive” and the Activity (Solanum lycopersicum [16]) was “Active”. The Activity (Candida albicans [17]) was over 50 µg/mL, the Activity (Cicer arietinum [18]) was “Active” and the Activity (Aspergillus flavus [19]) was 1.56 µg/mL. For the same molecule, the zone of inhibition at 15 µg/disc (Alternaria alternata [20]) was 10.8 mm, the zone of inhibition at 15 µg/disc [21] was 13.8 mm and the Activity (Cryptococcus neoformans [22]) was 6.25 µg/mL. It also gave an Activity (Aspergillus niger [23]) of 1.56 µg/mL, a zone of inhibition at 15 µg/disc (Aspergillus flavus [24]) of 12.4 mm and an Activity (Aspergillus fumigatus [25]) of 3.12 µg/mL. The zone of inhibition at 15 µg/disc (Fusarium graminearum) was 10.8 mm, the zone of inhibition at 15 µg/disc (Botrytis cinerea) was 17 mm and the Activity (Ascochyta rabiei) was “Active”.
Work on `CCCCCCC(C)C/C(C)=C\C(/C=C(C)/C=C/C(O)C(C)(C)c1cc(O)c([C@@H]2O[C@@H](CO)C[C@@H](O)[C@@H]2O)c(=O)o1)CO` (some centres undefined) [FUSAPYRONE] yielded a zone of inhibition at 15 µg/disc (Saccharomyces cerevisiae) of 0 mm, an Activity (Cryptococcus neoformans [1]) of 6.25 µg/mL and a zone of inhibition at 15 µg/disc (Wickerhamomyces anomalus) of 0 mm. It also gave an Activity (Candida albicans [2]) of over 50 µg/mL, a zone of inhibition at 15 µg/disc (Fusarium incarnatum) of 28.7 mm and a zone of inhibition at 15 µg/disc (Alternaria citri) of 18 mm. For the same molecule, the Activity (Aspergillus flavus [3]) was 1.56 µg/mL, the Activity (Solanum lycopersicum [4]) was “Not Active” and the zone of inhibition at 15 µg/disc (Cladosporium cucumerinum) was 33.3 mm. It also gave an Activity (Aspergillus niger [5]) of 1.56 µg/mL, an Activity (Cryptococcus neoformans [6]) of 3.12 µg/mL and a zone of inhibition at 15 µg/disc (Rhodotorula mucilaginosa) of 0 mm. For the same molecule, the Activity (Cicer arietinum [7]) was “Active”, the Activity (Kluyveromyces marxianus) was 0.78 µg/mL and the Activity (Candida albicans [8]) was over 50 µg/mL. The Activity (Fusarium subglutinans) was 6 mm, the zone of inhibition at 15 µg/disc [9] was 30 mm and the zone of inhibition at 15 µg/disc (Aspergillus parasiticus) was 27.5 mm. The Activity (Candida albicans [10]) was “inactive”, the zone of inhibition at 15 µg/disc (Fusarium oxysporum) was 28.3 mm and the Activity (Aspergillus flavus [11]) was 1.56 µg/mL. For the same molecule, the Activity (Solanum lycopersicum [12]) was “Active”, the Activity (Pichia kluyveri) was 0 mm and the Activity (Nakaseomyces glabratus) was over 50 µg/mL. It also gave an Activity (Cryptococcus neoformans [13]) of 3.12 µg/mL, a zone of inhibition at 15 µg/disc (Plenodomus tracheiphilus) of 40 mm and a zone of inhibition at 15 µg/disc (Alternaria alternata [14]) of 18 mm. The Activity (Aspergillus fumigatus [15]) was 1.56 µg/mL, the Activity (Priestia megaterium) was “inactive” and the Activity (Solanum lycopersicum [16]) was “Active”. The Activity (Candida albicans [17]) was over 50 µg/mL, the Activity (Cicer arietinum [18]) was “Active” and the Activity (Aspergillus flavus [19]) was 1.56 µg/mL. The zone of inhibition at 15 µg/disc (Alternaria alternata [20]) was 18.8 mm, the zone of inhibition at 15 µg/disc [21] was 31.8 mm and the Activity (Cryptococcus neoformans [22]) was 6.25 µg/mL. For the same molecule, the Activity (Aspergillus niger [23]) was 1.56 µg/mL, the zone of inhibition at 15 µg/disc (Aspergillus flavus [24]) was 27.3 mm and the Activity (Aspergillus fumigatus [25]) was 1.56 µg/mL. For the same molecule, the zone of inhibition at 15 µg/disc (Fusarium graminearum) was 26.5 mm, the zone of inhibition at 15 µg/disc (Botrytis cinerea) was 30 mm and the Activity (Ascochyta rabiei) was “Active”.
